Screens as filed in PubChem BioAssay.
Lmaj promast = Leishmania major promastigote growth inhibition, primary screen. Leishmania major promastigotes, resazurin fluorescence viability. inhibition, % at 10 µM. 200,000 compounds, 9% hits. AID 1063, 2008; in the data active means inhibition above about 50%;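 further: promastigotes grown with compound for 44 hours at 28 °C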
PTEN del growth = growth suppression of PTEN-null HCT116, primary screen, cell-based, CellTiter-Glo | HCT116 PTEN-null viability, 60 h; active compounds read low | viability, % at 10 µM | 140,000 compounds, 1.2% hits | AID 827, 2007;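 active means viability at or below a set limit, 4 SD under the median of all tested compounds, cut at about 3.7% in these data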;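 further: PTEN knockout HCT116 line with beta catenin targeted HCT116 as companion control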
HCT116 bCat-KO = primary screen for growth suppressors in beta-catenin knockout HCT116 cells (colon tumor, human); viability, % at 10 µM; HCT116 beta-catenin knockout viability, CellTiter-Glo, 60 h; active compounds read low; AID 818, 2007; 140,000 compounds, 1.5% hits;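 active means viability at or under a set limit, the compound median less 4 SD, cut at about 6% in these data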
PMI act satM6P = human PMI activators, high substrate, primary screen, biochemical, fluorescence intensity, near-saturating mannose 6-phosphate. Mannose-6-phosphate isomerase (Homo sapiens), P34949. coupled PMI enzyme assay, resazurin fluorescence, 20 min; active compounds read high; 1 = untreated enzyme, 0 = substrate-free blank. activation factor at 20 µM. 190,000 compounds, 0.34% hits;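 active means activation factor of 2 or more at 20 µM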
Target sequence (P34949 whole entry, looked up): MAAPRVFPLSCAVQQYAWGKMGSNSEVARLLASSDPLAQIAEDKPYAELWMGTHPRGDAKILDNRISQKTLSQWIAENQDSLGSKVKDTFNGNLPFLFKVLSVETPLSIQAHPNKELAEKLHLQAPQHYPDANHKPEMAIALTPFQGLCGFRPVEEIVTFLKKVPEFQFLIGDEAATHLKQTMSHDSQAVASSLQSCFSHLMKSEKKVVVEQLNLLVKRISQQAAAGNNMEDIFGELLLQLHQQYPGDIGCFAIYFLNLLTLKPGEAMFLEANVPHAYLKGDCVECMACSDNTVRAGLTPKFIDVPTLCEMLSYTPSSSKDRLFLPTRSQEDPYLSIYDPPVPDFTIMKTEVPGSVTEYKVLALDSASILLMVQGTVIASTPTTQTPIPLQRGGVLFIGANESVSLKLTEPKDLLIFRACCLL
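Test system – human PMI in coupled enzyme assay · Timing – 20 min incubation at room temperature · Detection – Diaphorase-driven resazurin-to-resorufin fluorescence, excitation 544, emission 590 nm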
PMI activator = activators of human PMI, primary screen, biochemical, fluorescence intensity, near-Km mannose 6-phosphate. purified human PMI, coupled resazurin fluorescence, 20 min; active compounds read high; 1 = vehicle control, 0 substrate-free wells. Mannose-6-phosphate isomerase (Homo sapiens), P34949. activation factor at 20 µM. 190,000 compounds, 0.005% hits. AID 1214, 2008;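 active means activation factor of 2 or more at 20 µM, relative to plate controls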
Lmaj promast 1uM = Leishmania major promastigote growth inhibition, confirmation, 1 µM repeat of primary hits | shares compounds with Lmaj promast | L. major promastigote growth, resazurin fluorescence, 48 h | inhibition, % at 1 µM | 1,100 compounds, 13% hits | AID 1258, 2008;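 active means inhibition above about 50% in both repeat tests, limit read from the data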
Large screens that a line does not name were inactive (follow-up assays come after a bar, where shown). Shown are actives, neighbours in structure and some others; about 9.6% of the full set was active somewhere.

O=C1COc2ccc(C(=O)COC(=O)Cc3ccsc3)cc2N1	none (no result: PTEN del growth, HCT116 bCat-KO)
CCCC1COC(Cn2cncn2)(c2ccc(C)cc2)O1 (stereo not given)	Lmaj promast 55 | Lmaj promast 1uM inactive
O=C(c1cc(C2CC2)nc2ccc(Br)cc12)N1N=C(C(F)F)CC1(O)C(F)F (stereo not given)	none
Cc1ccn2c(NC3CCCCC3)c(C)nc2c1	none
Cc1c(NC(=O)CSc2ccccc2C(=O)Nc2cccnc2)c(=O)n(-c2ccccc2)n1C	none
CCOC(=O)c1ccccc1NC(=O)Cc1sc(-c2cccnc2)nc1-c1ccc(C)cc1	Lmaj promast 97 | Lmaj promast 1uM inactive
COc1cc(CN2CCNC(=O)C2CC(=O)N(C)Cc2cccnc2)cc(OC)c1 (stereo not given)	none (no result: PTEN del growth, HCT116 bCat-KO, PMI act satM6P, PMI activator)
COc1cccc(C2C(C(=O)c3ccco3)=C(O)C(=O)N2CCN(C)C)c1OC (stereo not given)	Lmaj promast 62 | Lmaj promast 1uM inactive
FC(F)(F)c1ccc2c(c1)C1C=CCC1C(c1ccncc1)N2 (stereo not given)	Lmaj promast 88 (no result: PTEN del growth, HCT116 bCat-KO) | Lmaj promast 1uM inactive
c1ccc2c(CSCCc3ccncc3)cccc2c1	Lmaj promast 99 | Lmaj promast 1uM inactive
Cc1ccc(Oc2ccc(S(=O)(=O)N3CCOCC3)cc2C(N)=O)c(-n2nc3ccccc3n2)c1	Lmaj promast 54 | Lmaj promast 1uM inactive
Oc1ccc(Cl)cc1C1=NCCNC(C(F)(F)C(F)F)=C1	Lmaj promast 76 | Lmaj promast 1uM inactive
Cc1csc(NC(=O)CSc2nnc(-c3ccc(S(=O)(=O)N4CCCC4)cc3)o2)n1	Lmaj promast 99 | Lmaj promast 1uM inactive
O=C(CCl)Nc1cccc(-c2cnc3ccccc3n2)c1	Lmaj promast 100, PTEN del growth 3.0, HCT116 bCat-KO 5.1 | Lmaj promast 1uM 77
COc1cc2c(cc1OC)C(C1C(=O)CC(C)(C)CC1=O)N(C(=O)CCl)CC2 (stereo not given)	none
C=CCN1C(=O)NC(c2ccccc2)(C(F)(F)F)S/C1=C(\C#N)c1nnc(N2CCOCC2)n1-c1ccccc1 (stereo not given)	none
O=C1NC2(C=Cc3c(ccc4ccccc34)O2)Oc2ccccc21 (stereo not given)	none
CC(C)C(OC(=O)c1cccs1)C(=O)NCc1ccco1 (stereo not given)	none
O=c1cc(-c2cccc3ccccc23)[nH][nH]1	Lmaj promast 80 | Lmaj promast 1uM inactive
COc1ccc(Cl)cc1N(CC(=O)NC(C(C)C)C(C)C)S(C)(=O)=O	none
Cc1nccc(-c2ccc(-n3cnc4ccccc43)cc2)n1	Lmaj promast 62 | Lmaj promast 1uM inactive
CC(NC(=O)c1ccccc1)C(c1cccs1)N1CCOCC1 (stereo not given)	none
COC(=O)CCN(C(=O)c1cccc([N+](=O)[O-])c1)c1ccccn1	none (no result: PTEN del growth, HCT116 bCat-KO)
CC1=NCC(C)c2c1[nH]c1ccccc21 (stereo not given)	Lmaj promast 84 | Lmaj promast 1uM inactive
Nc1nnc(-c2cn(-c3ccccc3)nc2-c2ccccc2)o1	Lmaj promast 55 | Lmaj promast 1uM inactive
CC(=O)c1sc(N/N=C\c2ccccc2O)nc1C	none (no result: PTEN del growth, HCT116 bCat-KO, PMI act satM6P, PMI activator)
CCC1(c2ccc(Cl)cc2)NC(=S)N(c2ccccc2)N1 (stereo not given)	none
Brc1ccccc1/C=N/Nc1ccc2ccccc2n1	none
COc1cccc(-c2nc(NCC3CCCO3)c3ccccc3n2)c1O (stereo not given)	none
CCOc1ccccc1NC(=O)CCSc1nc2n[nH]c(C)c2c(=N)n1-c1ccccc1Cl	none
COc1ccccc1CN=c1c([N+](=O)[O-])nn(-c2ccc3c(c2)OCCO3)n1O	Lmaj promast 98 | Lmaj promast 1uM inactive
O=C1OC(Nc2ccc3c(c2)OCO3)c2ccccc21 (stereo not given)	Lmaj promast 60 | Lmaj promast 1uM inactive
O=C(Nc1nn[nH]n1)c1cc(-c2ccc(Cl)c(Cl)c2Cl)nc2ccccc12	none (no result: PTEN del growth, HCT116 bCat-KO)
O=C(NCCCN1CCOCC1)c1ccc(CS(=O)(=O)Cc2ccc(Cl)cc2)o1	none
COc1cccc(N2CCN(C(=O)c3ccc(N4C(=O)NC5CC4(C)Oc4ccccc45)cc3)CC2)c1 (stereo not given)	Lmaj promast 73 | Lmaj promast 1uM inactive
O=C1NC(=O)/C(=C\c2ccc(N3CCOCC3)o2)N1	none (no result: PTEN del growth, HCT116 bCat-KO)
CCc1nnc(NC(=O)CSc2n[nH]c(-c3ccccc3O)n2)s1	none (no result: PTEN del growth, HCT116 bCat-KO)
O=C(N/N=C\c1cc([N+](=O)[O-])ccc1N1CCOCC1)c1ccccn1	none (no result: PTEN del growth, HCT116 bCat-KO)
O=C(NNC(=S)Nc1ccccc1)C1CC1	none
CC(C)(C)C1CCC2(CC1)Nc1cccc3cccc(c13)N2	Lmaj promast 100 | Lmaj promast 1uM 64
Cc1nnc(Nc2ccccn2)c2ccccc12	Lmaj promast 70 | Lmaj promast 1uM 90
CC(=O)Nc1ccc(NC2=Nc3ccccc3N3C2=Nc2c(c(C)nn2-c2ccccc2)C3c2ccccc2)cc1 (stereo not given)	Lmaj promast 56 | Lmaj promast 1uM inactive
CN(C)c1ccc(N2CN=C3SCC(=O)N3C2)cc1	Lmaj promast 62 | Lmaj promast 1uM inactive
CCCCCCCC1CC(CSC(=N)N)OC1=O (stereo not given)	Lmaj promast 100 | Lmaj promast 1uM inactive
O=C(NCCCl)Nc1cccc(Br)c1	none (no result: PTEN del growth, HCT116 bCat-KO)
O=C(Nc1cccc(C(F)(F)F)c1)C(Sc1ncnc2ccccc12)c1ccccc1 (stereo not given)	none
CC1(C)CN(c2ccccc2)N(C(=O)c2ccc(C#N)cc2)C1=O	Lmaj promast 54 | Lmaj promast 1uM inactive
NC1=NC2=C(CCCC2)C2(CCCCC2)S1	Lmaj promast 54 | Lmaj promast 1uM inactive
O=C(O)c1cccnc1Sc1ccccc1	Lmaj promast 56 | Lmaj promast 1uM inactive
CSc1nc(-c2ccc(N(C)C)cc2)c(C#N)c(=O)n1C	none (no result: PTEN del growth, HCT116 bCat-KO)
CC1(C)Cc2ccccc2C(NNC(=O)c2ccccn2)=N1	Lmaj promast 98 | Lmaj promast 1uM inactive
O=C(COc1ccccc1F)NC1CCN(Cc2ccccc2)CC1	Lmaj promast 91 | Lmaj promast 1uM 72
CCCCCOc1ccc(C(=O)C(c2ccccc2)N2CCOCC2)cc1 (stereo not given)	none
COc1ccccc1/C=C/C(=O)NCC(=O)N/N=C/c1cc(Br)ccc1OC	none
O=C(CNCc1cccs1)Nc1ccc(S(=O)(=O)N2CCCCC2)cc1	none (no result: PTEN del growth, HCT116 bCat-KO)
COc1cc(/C=N/NC(=O)CCn2c3ccccc3c3ccccc32)cc(OC)c1OC	none
CC1CCC(C(C)C)C(OC(=O)COC(=O)c2cccn2C)C1 (stereo not given)	none
Cc1cc(Nc2ncc(Cl)cc2Cl)n(-c2ccccc2C)n1	Lmaj promast 82 | Lmaj promast 1uM inactive
COc1ccc(N2C(=O)C3CCCN3C2c2ccccc2Cl)cc1 (stereo not given)	none
CC(SC#N)C(=O)C12CC3CC(CC(C3)C1)C2 (stereo not given)	Lmaj promast 63 (no result: PTEN del growth, HCT116 bCat-KO) | Lmaj promast 1uM inactive
O=C(N/C(=C/c1ccc(Br)cc1)C(=O)N1CCCC1)c1cccs1	none (no result: PTEN del growth, HCT116 bCat-KO)
OCCN1CCN(C(=S)c2ccc(Br)cc2)CC1	Lmaj promast 68 | Lmaj promast 1uM inactive
